Reference: paper PMC11492202 (RSC Advances, 2024)

How the values were obtained:
α-amylase = experiment: In vitro α-amylase inhibition assay; format: biochemical; settings: read-out: α-Amylase inhibition IC50 ± SEM; starch substrate, pH 6.9
Proteinase K = Proteinase K (Parengyodontium album, UniProt P06873); experiment: In vitro proteinase K inhibition assay; format: biochemical, Tritirachium album Limber
Escherichia coli = experiment: Antibacterial disc diffusion assay; format: cell-based; settings: 37 °C, 24 hours
Method in brief: (§1)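 Organisms grown overnight in nutrient broth, adjusted to 0.5 McFarland turbidity and spread evenly on Mueller-Hinton agar with sterile cotton brushes. Sterile 4 mm paper discs were impregnated with test compound and placed on the inoculated plates. Rifampin served as the positive control and DMSO as the negative control. Plates were incubated at 37 °C for 24 h, and inhibition zones were measured in mm.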

Bacillus subtilis = experiment: Antibacterial disc diffusion assay; format: cell-based; settings: 37 °C, 24 hours
Method in brief: as §1

Sequence of Proteinase K (P06873 106-384): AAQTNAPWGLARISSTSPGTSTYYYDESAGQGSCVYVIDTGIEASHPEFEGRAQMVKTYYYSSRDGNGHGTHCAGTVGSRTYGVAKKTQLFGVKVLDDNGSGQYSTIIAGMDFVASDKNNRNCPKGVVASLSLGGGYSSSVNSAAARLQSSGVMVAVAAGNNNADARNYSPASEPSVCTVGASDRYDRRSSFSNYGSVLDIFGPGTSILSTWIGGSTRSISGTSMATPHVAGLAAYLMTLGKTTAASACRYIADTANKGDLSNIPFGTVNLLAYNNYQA

| IC50 (α-amylase) [µM] | IC50 (Proteinase K) [µM] | SMILES | Antibacterial zone of inhibition (Escherichia coli) [mm] | Antibacterial zone of inhibition (Bacillus subtilis) [mm] |
| --- | --- | --- | --- | --- |
| 1.55 ± 0.024 | 1.83 ± 0.062 | Cc1ccc(-c2cc(-c3ccccc3)nc(NC(=S)NC(=O)c3ccccc3)n2)cc1 [6c, N-((4-Phenyl-6-(p-tolyl)pyrimidin-2-yl)carbamothioyl)benzamide] | 7 | 8 |
| 1.601 ± 0.008 |  | O=C(NC(=S)Nc1nc(-c2ccccc2)cc(-c2ccc(Cl)cc2)n1)c1cccc2ccccc12 [6h, N-((4-(4-Chlorophenyl)-6-phenylpyrimidin-2-yl)carbamothioyl)-1-naphthamide] | 6 | 8 |
| 1.664 ± 0.01 | 1.79 ± 0.08 | Cc1ccccc1C(=O)NC(=S)Nc1nc(-c2ccccc2)cc(-c2ccc(Cl)cc2)n1 [6f, N-((4-(4-Chlorophenyl)-6-phenylpyrimidin-2-yl)carbamothioyl)-2 methylbenzamide] | 7 | 6 |
| 1.662 ± 0.01 |  | O=C(NC(=S)Nc1nc(-c2ccccc2)cc(-c2ccc(F)cc2)n1)c1ccccc1 [6e, N-((4-(4-Fluorophenyl)-6-phenylpyrimidin-2-yl)carbamothioyl)benzamide] | 6 | 7 |
|  |  | CO[C@H]1/C=C/O[C@@]2(C)Oc3c(C)c(O)c4c(O)c(c(/C=N/N5CCN(C)CC5)c(O)c4c3C2=O)NC(=O)/C(C)=C\C=C\[C@H](C)[C@H](O)[C@@H](C)[C@@H](O)[C@@H](C)[C@H](OC(C)=O)[C@@H]1C [Rifampin, reference compound] | 17 | 26 |
| 1.52 ± 0.034 |  | O=C(NC(=S)Nc1nc(-c2ccccc2)cc(-c2ccc(Cl)cc2)n1)C1CCCCC1 [6i, N-((4-(4-Chlorophenyl)-6-phenylpyrimidin-2-yl)carbamothioyl) cyclohexane carboxamide] | 7 | 11 |
| 1.55 ± 0.023 |  | Cc1ccc(-c2cc(-c3ccc(F)cc3)nc(NC(=S)NC(=O)c3ccccc3)n2)cc1 [6d, N-((4-(4-Fluorophenyl)-6-(p-tolyl)pyrimidin-2-yl)carbamothioyl)benzamide] | 8 | 9 |
| 1.612 ± 0.004 | 1.81 ± 0.086 | COc1ccc(C(=O)NC(=S)Nc2nc(-c3ccccc3)cc(-c3ccc(Cl)cc3)n2)cc1OC [6b, N-((4-(4-Chlorophenyl)-6-phenylpyrimidin-2-yl)carbamothioyl)-3,4-dimethoxybenzamide] | 6 | 9 |
| 1.676 ± 0.014 |  | O=C(NC(=S)Nc1nc(-c2ccccc2)cc(-c2ccc(Br)cc2)n1)c1ccccc1 [6a, N-((4-(4-Bromophenyl)-6-phenylpyrimidin-2-yl)carbamothioyl) benzamide] | 7 | 8 |
| 1.48 ± 0.051 |  | Cc1ccc(C(=O)NC(=S)Nc2nc(-c3ccccc3)cc(-c3ccc(Cl)cc3)n2)cc1 [6j, N-((4-(4-Chlorophenyl)-6-phenylpyrimidin-2-yl)carbamothioyl)-4-methylbenzamide] | 6 | 7 |
